Measured values taken from PubChem BioAssay AID540295 (The Scripps Research Institute Molecular Screening Center, 2011).
The campaign covered roughly 360,000 compounds. About 1,700 (0.47%) were called active. Only a selection was taken, and actives are over-represented in it overall. A number with no mark means an inactive call.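 The calls were made as follows: active = inhibition above its plate's cutoff, the mean of tested wells on that plate plus 3 SD (cut at about 29% in these data); inactive = the rest.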

Molecular target: Melanocortin receptor 4 (Homo sapiens) (UniProt P32245)
Assay: MC4R antagonists of cAMP signaling, primary screen, cell-based, TR-FRET, antagonist arm of biased-ligand search (AID 540295);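 also: 0% = Melanotan II alone and 100% = Melanotan II plus saturating MCL0020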
Details: MC4R-expressing cells, MTII-stimulated cAMP, LANCE TR-FRET; at 6.5 µM; hits give high values
Method in brief: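 System – human MC4R-expressing U2OS cells · Also added – Melanotan II · Dosing – one concentration, 6.5 µM nominal · Timing – 30-min compound, 1-h challenge, 1-h detection, room temperature · Measured by – Eu-cAMP/anti-cAMP TR-FRET, emission 671 nm · Replicates – singlicate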

Sequence of Melanocortin receptor 4 (Homo sapiens) (P32245 whole entry, looked up): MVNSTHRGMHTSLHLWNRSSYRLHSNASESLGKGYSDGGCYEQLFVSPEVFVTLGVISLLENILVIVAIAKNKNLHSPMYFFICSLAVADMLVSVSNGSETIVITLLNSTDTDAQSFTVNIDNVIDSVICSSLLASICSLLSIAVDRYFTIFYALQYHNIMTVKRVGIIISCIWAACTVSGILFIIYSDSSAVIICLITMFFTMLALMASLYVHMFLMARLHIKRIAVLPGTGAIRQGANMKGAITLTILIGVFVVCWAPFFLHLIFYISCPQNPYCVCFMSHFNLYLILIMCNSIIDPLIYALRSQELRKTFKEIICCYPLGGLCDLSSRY

Going from `CCN(C(=O)CSc1ncnc2sccc12)c1c(N)n(Cc2ccccc2)c(=O)[nH]c1=O` to `Cc1cc(=O)oc2cc(NC(=O)C3CC(=O)N(Cc4ccccc4)C3)ccc12` (configuration not stated), the inhibition rises from -1.83% to 15.7%.

Compared with `CCCNc1ncnc2sc(C)c(C)c12`, `CCCc1nc2oc3c(OCC)ncnc3c2c2c1COC(C)(C)C2` is higher in inhibition: -9.19% for the first, 2.51% for the second.

First: COc1ccc(OC)c(S(=O)(=O)n2c([N+](=O)[O-])cnc2C)c1
Second: COc1ccc(/C=N/n2c(C)cc(C)cc2=O)cc1
The inhibition of the first is lower: 0.16% for the first, 5.08% for the second.

First: COc1cccc(CSc2nc3nc(C)cc(C)n3n2)c1
Second: COc1ccc(CCNC(=O)c2c(C)nn(-c3ccccc3)c2Cl)cc1
The inhibition of the first is lower: -3.34% for the first, 13.4% for the second.

First: Cc1ccc(C)c(S(=O)(=O)N2CCCOC2CNC(=O)C(=O)NC2CCCCC2)c1 (configuration not stated)
Second: Cc1ccc(NC(=O)COC(=O)C2CC2)cc1S(=O)(=O)N1CCOCC1
The inhibition of the first is lower: 4.1% for the first, 5.97% for the second.

Going from `O=C1CCC([N+](=O)[O-])C(c2ccccc2Br)N1` (configuration not stated) to `O=C(OCc1ccc([N+](=O)[O-])cc1)C1CC(=O)N(Cc2ccccc2Cl)C1` (configuration not stated), the inhibition falls from 25.1% to 7.18%.

Going from `C/C(=N\OCC(=O)Nc1ccc(Br)cc1)c1cccs1` to `Cn1cccc1C(=O)OCC(=O)c1ccc(Br)s1`, the inhibition rises from -1.35% to 4.25%.

First: Cc1ccc(OCC(=O)Nc2ccc(N3CCN(C(=O)c4ccco4)CC3)cc2)c(C)c1
Second: COC(=O)c1cc(NC(=O)c2cc(C(C)(C)C)nn2Cc2cccc(C)c2)ccc1N1CCOCC1
The inhibition of the first is higher: 12.1% for the first, 4.17% for the second.

Compared with `CC(=O)Oc1ccc(-c2cccc(C(=O)N3CCCCC3)c2)cc1`, `O=C(OCC(=O)N1CCCCCC1)c1ccc(Cl)nc1` is higher in inhibition: -4.05% for the first, 2.21% for the second.

Compared with `O=C(O[C@@H]1[C@H](Cc2ccccc2)NS(=O)(=O)[C@H]2C[C@@H]3C=C[C@]12O3)c1ccccc1Br`, `CC(OC(=O)C1CC(=O)N(Cc2ccccc2)C1)C(=O)Nc1ccccc1[N+](=O)[O-]` (configuration not stated) is lower in inhibition: 12% for the first, -5.04% for the second.

Going from `Cc1ccc(C)c(NC(=O)CN(C)C(=O)COc2ccc3ccccc3c2)c1` to `Cc1ccc(C)c(NS(=O)(=O)c2ccc(OCC(=O)NCc3cccnc3)cc2)c1`, the inhibition falls from 2.76% to -2.79%.

Going from `O=C(Nc1cc(C(F)(F)F)ccc1Cl)c1cc2nc3c(c(C(F)(F)F)n2n1)CCCC3` to `Cc1ccc(OCC(=O)Nc2cccc3c2CCCC3)cc1C`, the inhibition rises from 2.12% to 5.28%.

First: CN(CC(=O)NC1CCCC1)S(=O)(=O)c1cnc[nH]1
Second: O=C(OCC(=O)N1CCCC1)c1ccc(Cl)nc1
The inhibition of the first is higher: -1.7% for the first, -3.4% for the second.

First: CCCCCOC(=O)C1=C(C)Nc2nnnn2C1c1ccc(OC)c(OC)c1OC (configuration not stated)
Second: COc1ccc(CCNC(=O)COC(=O)c2ncc(Cl)c(Cl)c2Cl)cc1OC
The inhibition of the first is lower: 12.4% for the first, 14.8% for the second.

Going from `Cn1ccc(=NC=C(C#N)C#N)c2ccccc21` to `COc1ccc(/C=C(\C#N)C(=O)NCCCn2ccnc2)cc1`, the inhibition falls from 27.8% to 6.52%.

Going from `O=C(CN1CCCSc2ccccc21)N1CCN(S(=O)(=O)c2cccc(F)c2)CC1` to `O=C(CN1CCCSc2ccccc21)N1CCN(S(=O)(=O)c2ccccc2)CC1`, the inhibition rises from 5.01% to 5.29%.

First: Cc1ccc2c(c1)C1CN(C)CCC1N2S(=O)(=O)c1ccc(Oc2ccc([N+](=O)[O-])cc2)cc1 (configuration not stated)
Second: CNC(=O)C1CN(C(=O)c2cccc(S(=O)(=O)N3CCc4ccccc43)c2)c2ccccc2O1 (configuration not stated)
The inhibition of the first is lower: 2.73% for the first, 5.06% for the second.

Compared with `O=C(CN1CCc2ccccc21)NC(c1ccccc1)c1ccccc1`, `Cc1c(Cl)cccc1NC(=S)NCC(O)c1ccccc1` (configuration not stated) is higher in inhibition: 1.1% for the first, 3.92% for the second.

First: NC(=O)c1ccc(NC(=O)COC(=O)c2c3c(nc4ccccc24)/C(=C\c2ccc4c(c2)OCO4)CCC3)cc1
Second: O=C(COC(=O)/C=C/c1cn(-c2ccccc2)nc1-c1cccnc1)Nc1ccc(Cl)cc1Cl
The inhibition of the first is lower: -10% for the first, 11.1% for the second.

Going from `COc1ccc(NC2CCCN(C(=O)c3ccccc3-c3ncc[nH]3)C2)cc1` (configuration not stated) to `CCOc1ncccc1C(=O)NCCc1ccc(OC)cc1`, the inhibition falls from 4.61% to -0.79%.

Going from `CCc1ccc2oc(=O)cc(CN3CCCCC3C)c2c1` (configuration not stated) to `CCN(CC)C(=O)C1CCCN(Cc2cccc(Cl)c2)C1` (configuration not stated), the inhibition falls from 10.6% to -1.5%.

Compared with `CC(NC(=O)COc1ccccc1)C(=O)NC1=NCCS1` (configuration not stated), `CC(CCc1ccccc1)NC(=O)c1cnc(Cl)c(Cl)c1` (configuration not stated) is higher in inhibition: 0.52% for the first, 9.38% for the second.

Going from `COC(=O)c1ccc(COC(=O)c2cnc(Cl)c(Cl)c2)cc1` to `O=C(c1cnc(Cl)c(Cl)c1)N1CCN(S(=O)(=O)c2ccc(F)cc2)CC1`, the inhibition falls from 21.5% to 19.3%.

Going from `NC1=NC(=O)S/C1=C\c1ccc(O)cc1` to `COc1ccc(/C=C/C(=O)c2c(O)cc(OC)cc2OC)cc1`, the inhibition rises from -45.1% to -19.9%.

First: CC(CC(=O)C1C(C)C=CCC1(C)C)NNC(N)=O (configuration not stated)
Second: COc1ccccc1C(=O)NC(CCSC)C(=O)NNC(=O)c1csc(N2CCOCC2)n1 (configuration not stated)
The inhibition of the first is lower: 0.06% for the first, 14.9% for the second.

Compared with `CCOC(=O)C1=CN(Cc2ccc(Br)cc2)S(=O)(=O)NC1C` (configuration not stated), `CCOc1ccc(OCC(=O)Nc2c3c(nn2C(C)(C)C)CS(=O)(=O)C3)cc1` is lower in inhibition: 1.79% for the first, 1.77% for the second.

First: CN(C)/C=C(/C(=O)c1ccc(F)cc1)S(=O)(=O)c1ccc(F)cc1
Second: O=S(=O)(Cc1noc(-c2ccc(OC(F)(F)F)cc2)n1)c1ccc(F)cc1
The inhibition of the first is lower: -0.11% for the first, 4.42% for the second.

Compared with `CCOC(=O)N1CCN(C(=O)C2CCN(S(C)(=O)=O)CC2)CC1`, `Cc1cc(=O)n2nc(N3CCCC(C(=O)N4CCN(C)CC4)C3)sc2n1` (configuration not stated) is lower in inhibition: 3.32% for the first, 0.44% for the second.

First: Brc1ccc(CN2CC[C@H]3C=CCc4cccc(c43)C2)cc1
Second: O=c1c2cc(Br)ccc2nc(-c2cccc(Cl)c2)n1O
The inhibition of the first is higher: 11.3% for the first, 2.37% for the second.

First: CSc1nnc2c(n1)OC(c1ccsc1)N(C(C)=O)c1ccccc1-2 (configuration not stated)
Second: Cc1cc(-c2csc(N)n2)c(C)n1-c1ccccc1
The inhibition of the first is lower: 3.07% for the first, 4% for the second.

First: CSc1ccc(C#N)cc1NC(=O)c1ccc(Cl)cc1
Second: Cc1ccc(NC(=O)CCCNC(=O)c2ccc(Cl)cc2)cc1S(=O)(=O)N1CCOCC1
The inhibition of the first is higher: 2.18% for the first, -7.04% for the second.

First: Cc1c(Cl)cccc1NC(=O)NCc1ccc(C)n1C
Second: Cc1cccc(-n2ncc(Cl)c(Cl)c2=O)c1
The inhibition of the first is lower: 5.07% for the first, 27.8% for the second.

Going from `CCOC(=O)C1(Cc2ccccc2C(F)(F)F)CCN(C(=O)c2cc(C)n(C)n2)CC1` to `CCOCCCNC(=O)c1cc2c(=O)n3ccccc3nc2s1`, the inhibition falls from 5.76% to -4.33%.

First: CC1(C(=O)N/N=C/c2cc3c(cc2Br)OCO3)CC1(Br)Br (configuration not stated)
Second: COc1ccc2c(c1)C(=O)Nc1cc(Cl)ccc1N2
The inhibition of the first is higher: 19.5% for the first, -3.19% for the second.

Compared with `O=[N+]([O-])c1ccc(Oc2ccc(F)cc2Br)c2ccncc12`, `CCCOc1ccc(F)cc1-c1cc(C(=O)Nc2ccc(F)c(Cl)c2)[nH]n1` is higher in inhibition: 2.28% for the first, 3.21% for the second.

Compared with `COc1cc(NC(=O)c2cc(-c3ccc(F)cc3OC(C)C)n[nH]2)cc(OC)c1OC`, `CN(C)C(=O)c1cccc(-c2cnc3c(NC=O)cc(-c4ccc(F)cc4)cn23)c1` is lower in inhibition: 19.5% for the first, -2.24% for the second.

Compared with `CC(C)Nc1nc(NCCOc2ccccc2Cl)c2sccc2n1`, `O=C(NNS(=O)(=O)c1c(F)cc(F)c(Cl)c1F)C12CC3CC(CC(C3)C1)C2` is higher in inhibition: -7.14% for the first, -0.65% for the second.

In the case of `COc1ccc(C(C[N+](=O)[O-])n2nc(C)cc2C)cc1` (configuration not stated), the inhibition is reported as 46.6% (active).
With `Cc1ccc(OCC(=O)Nc2ccc(NC(=O)c3cccs3)cc2)c(C)c1` the inhibition was 29.7% (active).
In the case of `Cc1ccc(NS(=O)(=O)c2ccc(C)c(NC(=O)COc3ccc4ccccc4c3)c2)c(C)c1`, the inhibition is reported as 31.4% (active).
With `O=[N+]([O-])/C=C/c1ccc2c(ccn2Cc2ccccc2)c1` the inhibition was 46.2% (active).
`N#C/C=C1\Sc2ccccc2C(=O)N1CC(=O)N1CCN(S(=O)(=O)c2ccccc2)CC1` was tested, and the inhibition was 33.4% (active).
With `O=C(COC(=O)c1c2c(nc3ccccc13)CCCC2)c1ccc(Br)s1` the inhibition was 33.9% (active).
With `O=C(OCC(=O)N1CCCCCC1)c1cnc(Cl)c(Cl)c1` the inhibition was 30.5% (active).
`COc1ccc(CCNC(=O)c2cnc(Cl)c(Cl)c2)cc1` was tested, and the inhibition was 29.6% (active).
For `COc1ccc(CCNC(=O)COC(=O)c2cnc(Cl)c(Cl)c2)cc1`, the inhibition was 39.7% (active).
For `Cc1c(Cl)cccc1NC(=O)[C@@]1(CC(=O)O)CC(/C=C/c2ccccc2)=NO1`, the inhibition was 38.9% (active).
With `O=C(O)CCn1cc(/C=C/C(=O)c2ccc(Cl)cc2)c(-c2cccc(Br)c2)n1` the inhibition was 32.5% (active).
With `O=C(Nc1ccc(F)c([N+](=O)[O-])c1)C1CC(=O)N(Cc2ccccc2)C1` (configuration not stated) the inhibition was 35.5% (active).
In the case of `CC(C)Oc1c(Br)cc(Br)cc1/C=N/NC(N)=S`, the inhibition is reported as 31.4% (active).
`COc1ccc(Cl)cc1-c1cc(C(=O)Nc2cc(OC)c(OC)c(OC)c2)[nH]n1` was tested, and the inhibition was 29.8% (active).
`COc1ccc(Oc2c(Cl)cnn(-c3ccccc3)c2=O)cc1` was tested, and the inhibition was 54.6% (active).
For `COCCCNC(=O)/C(C#N)=C/c1c(N2CCCCCC2)nc2ccccn2c1=O`, the inhibition was 31% (active).
In the case of `CC(=O)N1CCN(S(=O)(=O)c2c(F)cc(F)c(Cl)c2F)CC1`, the inhibition is reported as 32.7% (active).
In the case of `Cc1ccc(NC(=O)COC(=O)CNC(=O)c2ccc(Cl)cc2Cl)cc1S(=O)(=O)N1CCOCC1`, the inhibition is reported as 31.4% (active).
